Test results as given in ChEMBL document CHEMBL1687824, “Overexpression of patA and patB, which encode ABC transporters, is associated with fluoroquinolone resistance in clinical isolates of Streptococcus pneumoniae” (2011).
In brackets after ≈: the same amount, converted by molar mass.

What was measured:
Streptococcus pneumoniae [1] = experiment: Antibacterial activity against fluoroquinolone, dye-resistant Streptococcus pneumoniae M87 overexpressing patA, patB by standardized agar doubling dilution method in presence of 20 ug/ml reserpine efflux pump inhibitor; assay type: functional
How it was run: (§1)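 MIC by agar doubling dilution following BSAC guidelines. Strains grown in brain heart infusion broth 24 h at 37°C in 5% CO2. Where an efflux pump inhibitor applies, MIC redetermined with reserpine at 20 μg/ml or sodium orthovanadate at 50 μM. Synergy taken as a fall in MIC of ≥2 dilutions with inhibitor present. Dye resistance defined relative to R6 (both dyes ≥2 dilutions higher).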

Streptococcus pneumoniae [2] = experiment: Antibacterial activity against fluoroquinolone-resistant Streptococcus pneumoniae M98 FQ-R overexpressing patA, patB by standardized agar doubling dilution method in presence of 50 uM sodium orthovanadate efflux pump inhibitor; assay type: functional
How it was run: (§2)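 Clinical S. pneumoniae isolates grown in BHI broth 24 h at 37°C in 5% CO2. MICs by agar doubling dilution per BSAC guidelines, alone or with efflux inhibitor reserpine (20 μg/ml) or sodium orthovanadate (50 μM). Synergy defined as ≥2-dilution MIC reduction in presence of inhibitor.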

Streptococcus pneumoniae [3] = experiment: Antibacterial activity against Streptococcus pneumoniae M311 overexpressing patA, patB and inactivated patA with single mutation by standardized agar doubling dilution method; assay type: functional
How it was run: (§3)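 MICs determined by BSAC standardized agar doubling dilution. Strains were grown in brain heart infusion broth for 24 h at 37°C in 5% CO2. Inhibitor arms had reserpine at 20 μg/ml or sodium orthovanadate at 50 μM in the agar. Mutants were made by transforming magellan2 insertion amplimers into clinical isolates and selecting on spectinomycin 100 mg/liter, with a no-DNA spontaneous-mutation control.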

Streptococcus pneumoniae [4] = experiment: Antibacterial activity against fluoroquinolone, dye-resistant Streptococcus pneumoniae M87 overexpressing patA, patB by standardized agar doubling dilution method; assay type: functional; how it was run: as §1
Streptococcus pneumoniae [5] = experiment: Antibacterial activity against Streptococcus pneumoniae M87B overexpressing patA, patB and inactivated patB with single mutation by standardized agar doubling dilution method in presence of 50 uM sodium orthovanadate efflux pump inhibitor; assay type: functional
How it was run: (§4)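 MICs were determined by BSAC agar doubling dilution in the presence of sodium orthovanadate at 50 μM. Cultures were grown in BHI broth for 24 h at 37°C in 5% CO2, with R6 as control. Synergy was defined as an MIC reduction of ≥2 dilutions with the inhibitor present.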

Streptococcus pneumoniae [6] = experiment: Antibacterial activity against fluoroquinolone, dye-resistant Streptococcus pneumoniae M74 overexpressing patA, patB by standardized agar doubling dilution method; assay type: functional; how it was run: as §1
Streptococcus pneumoniae [7] = experiment: Antibacterial activity against fluoroquinolone-resistant Streptococcus pneumoniae by standardized agar doubling dilution method in presence of 20 ug/ml reserpine efflux pump inhibitor; assay type: functional; how it was run: as §1
Streptococcus pneumoniae [8] = experiment: Antibacterial activity against fluoroquinolone-resistant Streptococcus pneumoniae M79 FQ-R overexpressing patA, patB by standardized agar doubling dilution method in presence of 20 ug/ml reserpine efflux pump inhibitor; assay type: functional; how it was run: as §2
Streptococcus pneumoniae [9] = experiment: Antibacterial activity against Streptococcus pneumoniae M298 overexpressing patA, patB and inactivated patA with single mutation by standardized agar doubling dilution method; assay type: functional; how it was run: as §3
Streptococcus pneumoniae [10] = experiment: Antibacterial activity against wild-type Streptococcus pneumoniae R6 by standardized agar doubling dilution method in presence of 50 uM sodium orthovanadate efflux pump inhibitor
Streptococcus pneumoniae [11] = experiment: Antibacterial activity against Streptococcus pneumoniae M300 overexpressing patA, patB and inactivated patA with single mutation by standardized agar doubling dilution method in presence of 50 uM sodium orthovanadate efflux pump inhibitor; assay type: functional; how it was run: as §3
Streptococcus pneumoniae [12] = experiment: Antibacterial activity against Streptococcus pneumoniae M50A overexpressing patA, patB and inactivated patA with single mutation by standardized agar doubling dilution method in presence of 20 ug/ml reserpine efflux pump inhibitor; assay type: functional
How it was run: (§5)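 MICs were determined by BSAC agar doubling dilution in the presence of reserpine at 20 μg/ml. Strains were grown in BHI broth for 24 h at 37°C in 5% CO2, with R6 as control. Synergy was defined as an MIC drop of ≥2 dilutions with the inhibitor.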

Streptococcus pneumoniae [13] = experiment: Antibacterial activity against Streptococcus pneumoniae M46A overexpressing patA, patB and inactivated patA with single mutation by standardized agar doubling dilution method in presence of 50 uM sodium orthovanadate efflux pump inhibitor; assay type: functional; how it was run: as §4
Streptococcus pneumoniae [14] = experiment: Antibacterial activity against fluoroquinolone, dye-resistant Streptococcus pneumoniae M296 overexpressing patA, patB by standardized agar doubling dilution method in presence of 50 uM sodium orthovanadate efflux pump inhibitor; assay type: functional; how it was run: as §1
Streptococcus pneumoniae [15] = experiment: Antibacterial activity against Streptococcus pneumoniae M45A overexpressing patA, patB and inactivated patA with single mutation by standardized agar doubling dilution method in presence of 20 ug/ml reserpine efflux pump inhibitor; assay type: functional; how it was run: as §5
Streptococcus pneumoniae [16] = experiment: Antibacterial activity against fluoroquinolone-resistant Streptococcus pneumoniae M83 FQ-R overexpressing patA, patB by standardized agar doubling dilution method in presence of 20 ug/ml reserpine efflux pump inhibitor; assay type: functional; how it was run: as §2
Streptococcus pneumoniae [17] = experiment: Antibacterial activity against Streptococcus pneumoniae M308 overexpressing patA, patB and inactivated patB with single mutation by standardized agar doubling dilution method; assay type: functional; how it was run: as §3
Streptococcus pneumoniae [18] = experiment: Antibacterial activity against fluoroquinolone, dye-resistant Streptococcus pneumoniae M297 overexpressing patA, patB by standardized agar doubling dilution method in presence of 50 uM sodium orthovanadate efflux pump inhibitor; assay type: functional; how it was run: as §1
Streptococcus pneumoniae [19] = experiment: Antibacterial activity against fluoroquinolone, dye-resistant Streptococcus pneumoniae M50 overexpressing patA, patB by standardized agar doubling dilution method in presence of 50 uM sodium orthovanadate efflux pump inhibitor; assay type: functional; how it was run: as §1
Streptococcus pneumoniae [20] = experiment: Antibacterial activity against dye-resistant Streptococcus pneumoniae by standardized agar doubling dilution method; assay type: functional; how it was run: as §1
Streptococcus pneumoniae [21] = experiment: Antibacterial activity against fluoroquinolone, dye-resistant Streptococcus pneumoniae M42 overexpressing patA, patB by standardized agar doubling dilution method in presence of 20 ug/ml reserpine efflux pump inhibitor; assay type: functional; how it was run: as §1
Streptococcus pneumoniae [22] = experiment: Antibacterial activity against Streptococcus pneumoniae M87A overexpressing patA, patB and inactivated patA with single mutation by standardized agar doubling dilution method; assay type: functional
How it was run: (§6)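 MICs were determined by agar doubling dilution following BSAC guidelines, with no efflux inhibitor. Strains were grown in brain heart infusion broth for 24 h at 37°C in 5% CO2. Species identity was confirmed by Gram stain, optochin sensitivity and capsule test. Control strain R6 was tested alongside.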

Streptococcus pneumoniae [23] = experiment: Antibacterial activity against fluoroquinolone-resistant Streptococcus pneumoniae M79 FQ-R overexpressing patA, patB by standardized agar doubling dilution method; assay type: functional; how it was run: as §2
Streptococcus pneumoniae [24] = experiment: Antibacterial activity against fluoroquinolone, dye-susceptible Streptococcus pneumoniae M295 S overexpressing patA, patB by standardized agar doubling dilution method in presence of 50 uM sodium orthovanadate efflux pump inhibitor; assay type: functional
How it was run: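 MIC by agar doubling dilution per BSAC guidelines; strains pregrown in brain heart infusion broth 24 h, 37°C, 5% CO2. MICs measured alone and with efflux pump inhibitors reserpine (20 μg/ml) or sodium orthovanadate (50 μM); synergy defined as ≥2-dilution MIC reduction in presence of inhibitor.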

Streptococcus pneumoniae [25] = experiment: Antibacterial activity against Streptococcus pneumoniae M50B overexpressing patA, patB and inactivated patB with single mutation by standardized agar doubling dilution method in presence of 50 uM sodium orthovanadate efflux pump inhibitor; assay type: functional; how it was run: as §4
Streptococcus pneumoniae [26] = experiment: Antibacterial activity against wild type Streptococcus pneumoniae M4 NCTC 7465 type 1 by standardized agar doubling dilution method; assay type: functional; how it was run: as §1
Streptococcus pneumoniae [27] = experiment: Antibacterial activity against Streptococcus pneumoniae M317 overexpressing patA, patB and inactivated patB with single mutation by standardized agar doubling dilution method; assay type: functional; how it was run: as §6

Row | SMILES | MIC (Streptococcus pneumoniae [1]) [µg/mL] | MIC (Streptococcus pneumoniae [2]) [µg/mL] | MIC (Streptococcus pneumoniae [3]) [µg/mL] | MIC (Streptococcus pneumoniae [4]) [µg/mL] | MIC (Streptococcus pneumoniae [5]) [µg/mL] | MIC (Streptococcus pneumoniae [6]) [µg/mL] | MIC90 (Streptococcus pneumoniae [7]) [µg/mL] | MIC (Streptococcus pneumoniae [8]) [µg/mL] | MIC (Streptococcus pneumoniae [9]) [µg/mL] | MIC (Streptococcus pneumoniae [10]) [µg/mL] | MIC (Streptococcus pneumoniae [11]) [µg/mL] | MIC (Streptococcus pneumoniae [12]) [µg/mL] | MIC (Streptococcus pneumoniae [13]) [µg/mL] | MIC (Streptococcus pneumoniae [14]) [µg/mL] | MIC (Streptococcus pneumoniae [15]) [µg/mL] | MIC (Streptococcus pneumoniae [16]) [µg/mL] | MIC (Streptococcus pneumoniae [17]) [µg/mL] | MIC (Streptococcus pneumoniae [18]) [µg/mL] | MIC (Streptococcus pneumoniae [19]) [µg/mL] | MIC (Streptococcus pneumoniae [20]) [µg/mL] | further results
1 | CC[n+]1c(-c2ccccc2)c2cc(N)ccc2c2ccc(N)cc21.[Br-] [HOMIDIUM BROMIDE] | 0.5 | 1 | 0.5 | 4 | 0.5 | 4 | 0.5 | 0.5 | 0.5 | 0.12 | 0.5 | 0.5 | 0.5 | 2 | 0.5 | 4 | 0.25 | 1 | 1 | 16 | MIC90 (Streptococcus pneumoniae [20]): 16 µg/mL; MIC (Streptococcus pneumoniae [21]): 0.5 µg/mL; MIC (Streptococcus pneumoniae [22]): 0.5 µg/mL; MIC (Streptococcus pneumoniae [23]): 2 µg/mL; MIC (Streptococcus pneumoniae [24]): 0.5 µg/mL; MIC (Streptococcus pneumoniae [25]): 0.5 µg/mL; MIC (Streptococcus pneumoniae [26]): 2 µg/mL; MIC (Streptococcus pneumoniae [27]): 0.5 µg/mL
2 | O=C(O)c1cn(C2CC2)c2cc(N3CCNCC3)c(F)cc2c1=O [CIPROFLOXACIN] | 8 | 32 | 8 (≈ 24.1 µM) | 32 (≈ 96.6 µM) | 8 | 64 (≈ 193 µM) | 4 | 32 | 8 (≈ 24.1 µM) | 0.25 | 2 | 4 | 0.12 | 8 | 1 | 64 | 2 (≈ 6.04 µM) | 8 | 32 | 0.25 (≈ 0.754 µM) | MIC90 (Streptococcus pneumoniae [20]): 0.25 µg/mL (≈ 0.754 µM); MIC (Streptococcus pneumoniae [21]): 32 µg/mL; MIC (Streptococcus pneumoniae [22]): 8 µg/mL (≈ 24.1 µM); MIC (Streptococcus pneumoniae [23]): 32 µg/mL (≈ 96.6 µM); MIC (Streptococcus pneumoniae [24]): 0.25 µg/mL; MIC (Streptococcus pneumoniae [25]): 4 µg/mL; MIC (Streptococcus pneumoniae [26]): 1 µg/mL (≈ 3.02 µM); MIC (Streptococcus pneumoniae [27]): 8 µg/mL (≈ 24.1 µM)
